The data set is described as follows: Toxicity liver stage against HepG2, at 10uM. It counts as cell-based. More on the design: test concentration 10 uM, cell line HepG2-A16-CD81EGFP. The note with it: human, HepG2-A16-CD81EGFP cells; read-out: INHIBITION
The gist of the method: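 Uninfected HepG2-A16-CD81EGFP cells, 3 × 10^3 per well, 1536-well, plated on prespotted compound at 10 μM final, parasite-free screening media added to match infected plates; puromycin 10 μM positive, DMSO 0.5% negative; run in parallel with 48 h PbLuc assay at 37 °C, 5% CO2; viability by CellTiter-Glo luminescence, normalized to controls.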

On to `O=C(Cc1ccccc1)N1Cc2nccn2CC(CN2CCCC2)C1` (stereo not given), for which the cytotoxicity at 10 µM is -101%.

Turning to `c1ccc(CC2(CNCc3ncc[nH]3)CCC2)cc1`, the cytotoxicity at 10 µM worked out at 0.458%.

Regarding `CC(C)N1CCC(C(=O)N2CCC(C(O)c3nccn3C)CC2)CC1` (stereo not given), the cytotoxicity at 10 µM was -2.7%.

In the case of `O=C(O)c1c(-c2ccncc2)ncc2c1CCN(Cc1ccco1)C2`, the cytotoxicity at 10 µM is -3.6%.

Turning to `Cc1nc(CN2C[C@@H]3CN(C(=O)c4cnccn4)C[C@@H]3C2)cs1`, the cytotoxicity at 10 µM was -8.97%.

With `CCOC(=O)NCCNC(=O)c1cc2ccccc2nc1N1CCCC1`, the cytotoxicity at 10 µM is -7.74%.

In the case of `Cn1ccc(C(=O)NCc2cccc(NC(=O)C3CCC3)c2)cc1=O`, the cytotoxicity at 10 µM was -10%.

Consider `O=C(NCCn1cccn1)C1CCC(=O)N(CC2CCCCC2)C1` (stereo not given), for which the cytotoxicity at 10 µM is 6.8%.

`Cc1cc(CN2CCC3(CC2)CC(C(=O)O)N(C(=O)C2CC2)C3)oc1C` (stereo not given): the cytotoxicity at 10 µM is -7.32%.

For `CCOC(=O)CCNC(=O)N1CCCC(CNC(=O)c2cccs2)C1` (stereo not given), the cytotoxicity at 10 µM came to 0.712%.

For the compound `COCCN1C[C@H]2CN(Cc3cccc(OC)c3)CCN2C1=O`, the cytotoxicity at 10 µM worked out at 7.91%.

In the case of `CCN(CC)c1ccc2ccc(C(=O)N(C)C)cn12`, the cytotoxicity at 10 µM is 0.626%.

`CN(CCS(=O)(=O)c1cc(Cl)ccc1Cl)CC(N)=O`: the cytotoxicity at 10 µM came out at 4.65%.

On to `CS(=O)(=O)CCCNC(=O)C1(c2cccc(Cl)c2)CC1`, for which the cytotoxicity at 10 µM is -2.26%.

As to `CN(c1nccc(-c2cnc3sc(Cl)cn3c2=O)n1)C1CCCCC1`, the cytotoxicity at 10 µM turned out to be 1.36%.

Regarding `Cc1ncsc1CN1CCn2nc(CCC(=O)N3CCCC3)cc2C1`, the cytotoxicity at 10 µM was -22.2%.

With `O=C(NCc1cccnc1)[C@H]1CN2CCC1C[C@@H]2Cn1cc(CO)nn1` (stereo not given in full), the cytotoxicity at 10 µM is -0.843%.

`CC(C)c1nn(C)cc1CNCc1cccnc1N(C)C`: the cytotoxicity at 10 µM was -1.96%.

For the compound `O=C(CN1CCC(C(=O)c2cc(F)ccc2F)CC1)NC1CC1`, the cytotoxicity at 10 µM is -6.04%.

On to `CN1C[C@@H](F)[C@@H](OCc2nc3ccccc3[nH]2)C1`, for which the cytotoxicity at 10 µM came to 5.34%.

`N#Cc1cc(S(N)(=O)=O)ccc1NC1CCc2c(F)cccc21` (stereo not given): the cytotoxicity at 10 µM is -12.4%.

Take `CNC(=O)N1CCC2(CC1)CNc1ccc(F)cc12`: the cytotoxicity at 10 µM came to 10.1%.

In the case of `CN(C)S(=O)(=O)N1CCCC1C(=O)N1CCSCC1` (stereo not given), the cytotoxicity at 10 µM stood at 6.67%.

For `COCc1nc(C(=O)N2CCCC2c2cc(C)no2)cs1` (stereo not given), the cytotoxicity at 10 µM was -12.9%.

On to `CCOc1ccccc1CC(=O)N1C[C@@H](C(=O)O)[C@H](c2ccncc2)C1`, for which the cytotoxicity at 10 µM was 9.15%.

In the case of `COC(=O)Cn1c(=O)[nH]c2cn(-c3ccc(Br)cc3)c(=O)n21`, the cytotoxicity at 10 µM came to 1.4%.

In the case of `Cc1cc(CNC(=O)Nc2cc(F)cc(N3CCCC3)c2)no1`, the cytotoxicity at 10 µM is -17.7%.

Consider `Cc1ccc(-c2csc3c(=O)[nH]c(N4CCCC(C(=O)O)C4)nc23)cc1` (stereo not given), for which the cytotoxicity at 10 µM is -68%.

On to `Cc1ccc(CN(CCN(C)C)Cc2ncc[nH]2)s1`, for which the cytotoxicity at 10 µM was -10.5%.

In the case of `O=C(c1cccc(CO)n1)N1CCOC(c2ccc(Cl)c(Cl)c2)C1` (stereo not given), the cytotoxicity at 10 µM is -10.4%.

For `Cc1nc(CN(C)C2CCN(Cc3ccno3)C2)no1` (stereo not given), the cytotoxicity at 10 µM was found to be 2.07%.

Take `O=C(c1cc(Cl)c2c(c1)OCO2)N1CCN(c2ccccn2)CC1`: the cytotoxicity at 10 µM was -2.67%.

On to `CC(=O)N[C@@H]1CN(C(=O)c2cc3sccc3[nH]2)C[C@H]1c1ccc(C)o1`, for which the cytotoxicity at 10 µM stood at 8.98%.

In the case of `CCCc1nc(N[C@H]2COC[C@@H]2N2CCCC2)c2cnn(C)c2n1`, the cytotoxicity at 10 µM is -6.56%.

Take `CC(C)=CCN1CCN(C(=O)COc2ccccc2)[C@H]2CS(=O)(=O)C[C@H]21`: the cytotoxicity at 10 µM was -1.64%.

With `CCn1nc(C)c(S(=O)(=O)Nc2ccccc2C(=O)OC)c1C`, the cytotoxicity at 10 µM was -0.678%.

For `CSCCNC(=O)c1cc(Br)cn1C(C)C`, the cytotoxicity at 10 µM was -1.16%.

As for `CCc1nc(CSc2nnc(N)n2C2CC2)no1`, the cytotoxicity at 10 µM came to 6.12%.

For `CN(Cc1ccccn1)C(=O)[C@H]1CO[C@H]2CCN(CC3CC3)C[C@H]2C1`, the cytotoxicity at 10 µM was -105%.

As for `Cc1nn(C)c(N(C)C)c1CNC1CCOc2ccccc21` (stereo not given), the cytotoxicity at 10 µM is -9.66%.

Regarding `CN(CCn1ccc2ccccc21)C(=O)Cc1nnn[nH]1`, the cytotoxicity at 10 µM was -8.93%.

As for `COc1ccccc1CN1C[C@@H]2CN(C(C)=O)CCO[C@@H]2C1`, the cytotoxicity at 10 µM is -102%.

In the case of `Cc1nc(C)n(CCCNC(=O)C(C)n2ccnc2C(C)C)n1` (stereo not given), the cytotoxicity at 10 µM was -4.97%.

Turning to `Cn1cnnc1C1CCN(c2cncc(-n3cccn3)n2)CC1`, the cytotoxicity at 10 µM is -8.37%.

With `Cc1cccc(-c2noc(CN3CCCC3Cn3cccn3)n2)c1` (stereo not given), the cytotoxicity at 10 µM turned out to be 1.68%.

Turning to `Cc1nc2n(n1)CC(NCc1nc(-c3cccs3)no1)CC2` (stereo not given), the cytotoxicity at 10 µM is -1.66%.

`CCS(=O)(=O)N1CCC2(CN(C(=O)c3cscn3)C2)C1`: the cytotoxicity at 10 µM is 10.8%.

With `CN(C)C(=O)n1c(C(=O)NC(C)(C)CO)cc2c1c1ccccc1n2C`, the cytotoxicity at 10 µM is -76.2%.

On to `O=C1N[C@@H]2CCN(C(=O)C3CC3)[C@@H]2C(=O)N1c1ccccc1`, for which the cytotoxicity at 10 µM is 1.44%.

For the compound `CC(NC(=O)NCCCN(C)S(C)(=O)=O)c1ccncc1` (stereo not given), the cytotoxicity at 10 µM is -0.409%.

On to `O=C(c1ccco1)N1CC[C@H]2C[C@@H](c3nccs3)O[C@@H]2C1`, for which the cytotoxicity at 10 µM is 0.428%.

Turning to `Cc1nn(C)c(C)c1CN(Cc1cccn1-c1cccnc1)C(C)C`, the cytotoxicity at 10 µM is -3.16%.

For `COc1cc(C(=O)N2CCCC(CNS(C)(=O)=O)C2)cc(OC)c1C` (stereo not given), the cytotoxicity at 10 µM was -7.69%.

For the compound `Cc1ccc(=O)n(CC(=O)N2CCCC(c3nc(C)c(C)s3)C2)n1` (stereo not given), the cytotoxicity at 10 µM is -3.06%.

In the case of `CN1CCCC(c2nccnc2-c2cccc(Cl)c2)C1` (stereo not given), the cytotoxicity at 10 µM stood at 3.57%.

For `COCCC(=O)N1CCCC([C@@H]2C[C@H](C(F)F)n3ncnc3N2)C1` (stereo not given in full), the cytotoxicity at 10 µM was -1.28%.

As for `CCc1nc2n(n1)CC(NCc1noc(-c3ccccc3)n1)CC2` (stereo not given), the cytotoxicity at 10 µM is -10.6%.

With `C=C(C)CN1CCCC(CNS(C)(=O)=O)C1` (stereo not given), the cytotoxicity at 10 µM worked out at 5.63%.

On to `CC(=O)N1CCC(c2nccnc2-c2ccc(C(=O)O)cc2)CC1`, for which the cytotoxicity at 10 µM came to 11.1%.

As for `CN(Cc1ccccc1)CC1(O)CCCN(Cc2ccc(F)cc2)C1=O` (stereo not given), the cytotoxicity at 10 µM was -14.6%.

With `COc1cccc(OCC2CCCN(C(=O)c3cc(C)n[nH]3)C2)c1` (stereo not given), the cytotoxicity at 10 µM is -3.42%.

For the compound `CCOCc1ncn2c1CN(C(=O)Nc1cccc(F)c1)CC2`, the cytotoxicity at 10 µM came to 1.03%.

Consider `Cc1ccc(-n2nnc(C(=O)NCCS(N)(=O)=O)c2C2CC2)cc1`, for which the cytotoxicity at 10 µM is -5.21%.

With `COc1cccc(C(=O)NC(c2ccccn2)C2CCC(CN)CC2)c1` (stereo not given), the cytotoxicity at 10 µM was -9.33%.

Take `Fc1ccc(-c2nccnc2C2CCCNC2)cc1` (stereo not given): the cytotoxicity at 10 µM is -23.8%.

As for `CCN1CCOCC12CCN(C(=O)C1CCC1)CC2`, the cytotoxicity at 10 µM is -1.39%.

In the case of `CSC(CNS(N)(=O)=O)c1cccc(Cl)c1` (stereo not given), the cytotoxicity at 10 µM is -14.3%.

Turning to `Cn1ccnc1CN1CCCN(C(=O)c2cccc(CC#N)c2)CC1`, the cytotoxicity at 10 µM is -2.13%.

Turning to `Cc1ccc2c(c1)CN(C(=O)c1ccncc1)C(CN(C)C)CO2` (stereo not given), the cytotoxicity at 10 µM was -13.5%.

Regarding `CCC1(c2ccc(NS(=O)(=O)c3cccs3)cc2)CCC(=O)NC1=O` (stereo not given), the cytotoxicity at 10 µM is -8.55%.
